Experimental data as given in ChEMBL document CHEMBL1123225, “Opioid agonist and antagonist bivalent ligands. The relationship between spacer length and selectivity at multiple opioid receptors” (J Med Chem, 1986).
Starred links: 1 amine or outer side, 2 acyl side, 3 side chain; linkers in the order of their positions; H or OH if unused. Positions of bridges follow the written chain, without caps; N, C: chain ends. Residues, ends and D or L forms follow the SMILES beside them. Chains are numbered I, II in the order given. *: point of attachment. Naltrexamine(6β) = Oc1ccc2c3c1O[C@H]1[C@H](N*)CC[C@@]4(O)[C@@H](C2)N(CC2CC2)CC[C@]314; Suc = O=C(CCC(=O)[*:2])[*:1]

Legend:
[1] = target: Mu-type opioid receptor (Cavia porcellus) (UniProt P97266); assay: Affinity comparison to [3H]naloxone for Opioid receptor mu 1 in guinea pig brain membrane; assay type: cell membranes
[2] = target: Mu-type opioid receptor (Cavia porcellus, UniProt P97266); assay: Displacement of [3H]naloxone from Opioid receptor mu 1 in guinea pig brain membrane; assay type: cell membranes
[3] = target: Opioid receptors; mu & kappa (Homo sapiens, UniProt P41145+P35372); assay: Activity against opioid receptor in guinea pig ileum longitudinal muscle; assay type: functional, tissue-based, Cavia porcellus; conditions: target entry is the homologue from another species
Outline: (§1)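 Electrically stimulated guinea pig ileum longitudinal muscle, with agonist inhibition measured. Ligands were incubated 30 min before testing. Potency ratio = morphine IC50 / compound IC50 on the same tissue. The relative value divides the bivalent potency ratio by the monovalent potency ratio. Each value is the mean of at least three replicate experiments.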

[4] = Potency ratio is the ratio of morphine IC50 to that of compound on same tissue; outline: as §1
[5] = Relative potency is the bivalent potency ratio divided by monovalent potency ratio; outline: as §1
[6] = (§2) Relative potency is the IC5O in presence of bivalent ligand divided by IC50 in presence of monovalent ligand relative to EK
Outline: (§3)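 Antagonism in electrically stimulated guinea pig ileum. Antagonist at 10 nM was incubated 30 min, then morphine (μ) or ethylketazocine (κ) concentration–response was run. IC50 ratio = agonist IC50 with antagonist / control IC50 in the same preparation without antagonist. Relative potency = bivalent IC50 ratio / monovalent IC50 ratio. Selectivity = EK IC50 ratio / morphine IC50 ratio.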

[7] = Relative potency is the IC5O in presence of bivalent ligand divided by IC50 in presence of monovalent ligand relative to morphine; outline: as §3
[8] = (§4) Selectivity ratio is expressed as EK IC50 ratio divided by morphine IC50 ratio; outline: as §3
[9] = target: T1, Opioid receptors; mu/kappa/delta (Homo sapiens) (UniProt P41145+P41143+P35372); assay: IC50 of ethylketazocine (EK) in the presence of the antagonist (10 nM) divided by the control IC50 (same preparation without antagonist) in guinea pig ileum; assay type: functional, tissue-based; conditions: Cavia porcellus, target entry is the homologue from another species; outline: as §3
[10] = target: T1, Opioid receptors; mu/kappa/delta (Homo sapiens); assay: IC50 of the morphine in the presence of the antagonist (10 nM) divided by the control IC50 (same preparation without antagonist) in guinea pig ileum; assay type: functional, tissue-based; conditions: Cavia porcellus, target entry is the homologue from another species; outline: as §3
[11] = target: T1, Opioid receptors; mu/kappa/delta (Homo sapiens); assay: Relative potency is the IC50 in presence of bivalent ligand divided by IC50 in presence of monovalent ligand relative to morphine; conditions: Cavia porcellus; outline: as §3
[12] = target: T1, Opioid receptors; mu/kappa/delta (Homo sapiens); assay: as §2; assay type: protein assay; conditions: Cavia porcellus; outline: as §3
[13] = target: T1, Opioid receptors; mu/kappa/delta (Homo sapiens); assay: as §4; assay type: protein assay; conditions: Cavia porcellus; outline: as §3

Mu-type opioid receptor (Cavia porcellus), sequence (P97266 whole entry): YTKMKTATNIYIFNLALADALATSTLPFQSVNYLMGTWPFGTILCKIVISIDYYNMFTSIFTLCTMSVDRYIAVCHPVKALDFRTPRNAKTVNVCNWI
Mu-type opioid receptor, sequence (P97266 whole entry): as above
T1 sequence (P35372 whole entry, looked up): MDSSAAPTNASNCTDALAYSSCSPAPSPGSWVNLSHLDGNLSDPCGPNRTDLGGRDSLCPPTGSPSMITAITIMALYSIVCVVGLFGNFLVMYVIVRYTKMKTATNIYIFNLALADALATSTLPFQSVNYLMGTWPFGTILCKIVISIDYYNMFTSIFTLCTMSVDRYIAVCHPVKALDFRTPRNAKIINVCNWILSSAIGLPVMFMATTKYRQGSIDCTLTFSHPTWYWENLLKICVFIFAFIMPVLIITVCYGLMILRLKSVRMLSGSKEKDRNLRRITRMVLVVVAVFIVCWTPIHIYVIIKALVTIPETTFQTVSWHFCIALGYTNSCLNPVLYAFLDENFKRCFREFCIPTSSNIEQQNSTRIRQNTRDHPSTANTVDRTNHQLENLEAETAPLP
T1 sequence (P41143 whole entry, looked up): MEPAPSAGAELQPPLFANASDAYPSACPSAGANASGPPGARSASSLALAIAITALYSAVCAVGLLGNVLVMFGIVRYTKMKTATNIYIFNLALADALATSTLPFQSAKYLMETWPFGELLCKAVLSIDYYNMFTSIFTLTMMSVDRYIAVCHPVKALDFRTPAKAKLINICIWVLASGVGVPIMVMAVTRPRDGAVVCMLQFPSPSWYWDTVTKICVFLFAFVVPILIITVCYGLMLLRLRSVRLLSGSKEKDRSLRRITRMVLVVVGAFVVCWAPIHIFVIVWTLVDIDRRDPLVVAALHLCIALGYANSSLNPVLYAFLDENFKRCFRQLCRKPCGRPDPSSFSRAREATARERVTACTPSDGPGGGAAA
T1 sequence (P41145 whole entry, looked up): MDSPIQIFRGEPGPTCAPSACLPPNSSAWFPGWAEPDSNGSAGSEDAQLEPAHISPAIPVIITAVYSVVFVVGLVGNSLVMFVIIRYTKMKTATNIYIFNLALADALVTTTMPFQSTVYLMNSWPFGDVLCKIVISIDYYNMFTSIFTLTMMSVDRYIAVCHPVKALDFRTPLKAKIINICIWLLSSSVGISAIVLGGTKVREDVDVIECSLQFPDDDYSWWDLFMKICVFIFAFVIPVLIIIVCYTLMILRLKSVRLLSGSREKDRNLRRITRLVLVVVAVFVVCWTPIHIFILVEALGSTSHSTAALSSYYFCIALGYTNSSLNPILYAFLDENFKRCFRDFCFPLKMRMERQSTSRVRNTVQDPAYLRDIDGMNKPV

| SMILES | Relative affinity [1] | Ki [2] | IC50 [3] | Potency ratio [4] | Ratio [5] | Ratio [6] | Ratio [7] | Selectivity ratio [8] | IC50 ratio [9] | IC50 ratio [10] | Ratio [11] | Ratio [12] | Selectivity ratio [13] |
| --- | --- | --- | --- | --- | --- | --- | --- | --- | --- | --- | --- | --- | --- |
| CN1CC[C@]23c4c5ccc(O)c4O[C@H]2[C@@H](NC(=O)CNC(=O)CCC(=O)NCC(=O)N[C@H]2CC[C@@]4(O)[C@H]6Cc7ccc(O)c8c7[C@@]4(CCN6C)[C@H]2O8)CC[C@@]3(O)[C@H]1C5 | 4.1 | 0.044 µM | 0.022 µM | 4 | 2.1 | – | – | – | – | – | – | – | – |
| O=C(CCC(=O)N[C@@H]1CC[C@@]2(O)[C@H]3Cc4ccc(O)c5c4[C@@]2(CCN3CC2CC2)[C@H]1O5)N[C@@H]1CC[C@@]2(O)[C@H]3Cc4ccc(O)c5c4[C@@]2(CCN3CC2CC2)[C@H]1O5 | 0.8 | 0.0017 µM | – | – | – | 25.3 | 5.1 | 1.1 | – | – | – | – | – |
| O=C(CCC(=O)NCC(=O)NCC(=O)NCC(=O)N[C@@H]1CC[C@@]2(O)[C@H]3Cc4ccc(O)c5c4[C@@]2(CCN3CC2CC2)[C@H]1O5)NCC(=O)NCC(=O)NCC(=O)N[C@@H]1CC[C@@]2(O)[C@H]3Cc4ccc(O)c5c4[C@@]2(CCN3CC2CC2)[C@H]1O5 | 0.9 | 0.0016 µM | – | – | – | 6.8 | 11.4 | 0.1 | – | – | – | – | – |
| CN1CC[C@]23c4c5ccc(O)c4O[C@@H]2[C@H](NC(=O)CNC(=O)CNC(=O)CNC(=O)CCC(=O)NCC(=O)NCC(=O)NCC(=O)N[C@@H]2CC[C@]4(O)[C@H]6Cc7ccc(O)c8c7[C@@]4(CCN6C)[C@@H]2O8)CC[C@]3(O)[C@H]1C5 | 2.9 | 0.022 µM | 0.0126 µM | 3.9 | 1.7 | – | – | – | – | – | – | – | – |
| CN1CC[C@]23c4c5ccc(O)c4O[C@@H]2[C@H](NC(=O)CCC(=O)N[C@@H]2CC[C@]4(O)[C@H]6Cc7ccc(O)c8c7[C@@]4(CCN6C)[C@@H]2O8)CC[C@]3(O)[C@H]1C5 | 2.7 | 0.023 µM | 0.0157 µM | 4.3 | 1.9 | – | – | – | – | – | – | – | – |
| CN1CC[C@]23c4c5ccc(O)c4O[C@H]2[C@@H](NC(=O)CCC(=O)N[C@H]2CC[C@@]4(O)[C@H]6Cc7ccc(O)c8c7[C@@]4(CCN6C)[C@H]2O8)CC[C@@]3(O)[C@H]1C5 | 3.6 | 0.05 µM | 0.0302 µM | 4.6 | 2.4 | – | – | – | – | – | – | – | – |
| CN1CC[C@]23c4c5ccc(O)c4O[C@H]2[C@@H](NC(=O)CNC(=O)CNC(=O)CCC(=O)NCC(=O)NCC(=O)N[C@H]2CC[C@@]4(O)[C@H]6Cc7ccc(O)c8c7[C@@]4(CCN6C)[C@H]2O8)CC[C@@]3(O)[C@H]1C5 | 12.9 | 0.014 µM | 0.0039 µM | 36 | 18.9 | – | – | – | – | – | – | – | – |
| CN1CC[C@]23c4c5ccc(O)c4O[C@@H]2[C@H](NC(=O)CNC(=O)CCC(=O)NCC(=O)N[C@@H]2CC[C@]4(O)[C@H]6Cc7ccc(O)c8c7[C@@]4(CCN6C)[C@@H]2O8)CC[C@]3(O)[C@H]1C5 | 3.5 | 0.018 µM | 0.0192 µM | 5.8 | 2.5 | – | – | – | – | – | – | – | – |
| O=C(CCC(=O)NCC(=O)NCC(=O)NCC(=O)NCC(=O)N[C@@H]1CC[C@@]2(O)[C@H]3Cc4ccc(O)c5c4[C@@]2(CCN3CC2CC2)[C@H]1O5)NCC(=O)NCC(=O)NCC(=O)NCC(=O)N[C@@H]1CC[C@@]2(O)[C@H]3Cc4ccc(O)c5c4[C@@]2(CCN3CC2CC2)[C@H]1O5 (I: GGGG-{Naltrexamine(6β)} / II: GGGG-{Naltrexamine(6β)}; linker I:N-II:N via Suc) | – | – | – | – | – | – | – | – | 7.2 | 40.7 | 7.5 | 6 | 0.2 |
| CC(=O)N[C@@H]1CC[C@@]2(O)[C@H]3Cc4ccc(O)c5c4[C@@]2(CCN3C)[C@H]1O5 | 1 | 0.063 µM | 0.0459 µM | 2.3 | 1 | – | – | – | – | – | – | – | – |
| O=C(CCC(=O)NCC(=O)NCC(=O)N[C@@H]1CC[C@@]2(O)[C@H]3Cc4ccc(O)c5c4[C@@]2(CCN3CC2CC2)[C@H]1O5)NCC(=O)NCC(=O)N[C@@H]1CC[C@@]2(O)[C@H]3Cc4ccc(O)c5c4[C@@]2(CCN3CC2CC2)[C@H]1O5 | 0.9 | 0.0015 µM | – | – | – | 10.7 | 33.5 | 0.2 | – | – | – | – | – |
| CN1CC[C@]23c4c5ccc(O)c4O[C@@H]2[C@H](NC(=O)CNC(=O)CNC(=O)CCC(=O)NCC(=O)NCC(=O)N[C@@H]2CC[C@]4(O)[C@H]6Cc7ccc(O)c8c7[C@@]4(CCN6C)[C@@H]2O8)CC[C@]3(O)[C@H]1C5 | 6.3 | 0.01 µM | 0.0063 µM | 8 | 3.5 | – | – | – | – | – | – | – | – |
| O=C(CCC(=O)NCC(=O)N[C@@H]1CC[C@@]2(O)[C@H]3Cc4ccc(O)c5c4[C@@]2(CCN3CC2CC2)[C@H]1O5)NCC(=O)N[C@@H]1CC[C@@]2(O)[C@H]3Cc4ccc(O)c5c4[C@@]2(CCN3CC2CC2)[C@H]1O5 | 0.6 | 0.0023 µM | – | – | – | 18.6 | 10.6 | 0.4 | – | – | – | – | – |
| CN1CC[C@]23c4c5ccc(O)c4O[C@H]2[C@@H](NC(=O)CNC(=O)CNC(=O)CNC(=O)CCC(=O)NCC(=O)NCC(=O)NCC(=O)N[C@H]2CC[C@@]4(O)[C@H]6Cc7ccc(O)c8c7[C@@]4(CCN6C)[C@H]2O8)CC[C@@]3(O)[C@H]1C5 | 5.3 | 0.034 µM | 0.0251 µM | 5.5 | 2.9 | – | – | – | – | – | – | – | – |
